Reference: ChEMBL document CHEMBL3259651, “Bis(4-hydroxy-2H-chromen-2-one): synthesis and effects on leukemic cell lines proliferation and NF-κB regulation” (Bioorg Med Chem, 2014)
Activity calls are given as the source filed them. No cut-off for these calls is given here.

Tests used:
[1] = test system: K562; test: Cytotoxicity against human K562 cells assessed as growth inhibition at 10 to 100 uM after 24 to 72 hrs by trypan blue exclusion assay; assay type: functional, cell-based
In short: (§1)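 Trypan blue counting of proliferation (cells/mL) and viability. Exponential-phase cells were seeded at 200,000 cells/mL in RPMI 1640 with 10% heat-inactivated FCS at 37 °C and 5% CO2. They were treated from 50 mM DMSO stocks against DMSO-matched controls and read at 24, 48 and 72 h (PBMCs at 24 and 48 h).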

[2] = target: T1, Nuclear factor NF-kappa-B complex (Homo sapiens) (UniProt Q00653+P19838+Q04206); test: Inhibition of NF-kappaB transactivation in TNF-alpha-stimulated human K562 cells at 10 to 100 uM preincubated for 2 hrs followed by TNF-alpha challenge measured after 6 hrs by dual luciferase reporter gene assay; assay type: cell-based
T1 sequence (Q00653 whole entry, looked up, one chain of several): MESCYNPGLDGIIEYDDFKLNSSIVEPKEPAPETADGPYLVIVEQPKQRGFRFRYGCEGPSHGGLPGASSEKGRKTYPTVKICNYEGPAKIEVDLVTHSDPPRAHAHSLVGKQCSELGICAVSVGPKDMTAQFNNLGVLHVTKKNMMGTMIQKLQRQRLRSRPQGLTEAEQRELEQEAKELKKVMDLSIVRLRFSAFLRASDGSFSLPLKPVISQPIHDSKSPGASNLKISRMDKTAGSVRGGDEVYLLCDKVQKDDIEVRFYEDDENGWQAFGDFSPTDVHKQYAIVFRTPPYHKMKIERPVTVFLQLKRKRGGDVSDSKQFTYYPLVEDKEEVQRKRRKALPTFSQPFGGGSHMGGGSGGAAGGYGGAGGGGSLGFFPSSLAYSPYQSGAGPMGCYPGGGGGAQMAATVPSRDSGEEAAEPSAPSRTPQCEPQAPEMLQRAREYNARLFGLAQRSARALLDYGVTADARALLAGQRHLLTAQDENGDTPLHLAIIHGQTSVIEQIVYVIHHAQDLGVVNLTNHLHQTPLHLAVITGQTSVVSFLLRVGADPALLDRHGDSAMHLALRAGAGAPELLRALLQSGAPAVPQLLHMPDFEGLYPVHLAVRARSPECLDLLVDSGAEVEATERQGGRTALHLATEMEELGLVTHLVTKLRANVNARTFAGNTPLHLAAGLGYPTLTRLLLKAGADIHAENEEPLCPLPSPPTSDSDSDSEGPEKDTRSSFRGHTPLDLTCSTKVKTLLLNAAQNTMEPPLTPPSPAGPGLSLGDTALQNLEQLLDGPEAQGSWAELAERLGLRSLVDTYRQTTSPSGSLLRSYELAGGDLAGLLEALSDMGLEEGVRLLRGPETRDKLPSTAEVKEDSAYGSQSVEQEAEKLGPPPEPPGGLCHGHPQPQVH
T1 sequence (Q04206 whole entry, looked up, one chain of several): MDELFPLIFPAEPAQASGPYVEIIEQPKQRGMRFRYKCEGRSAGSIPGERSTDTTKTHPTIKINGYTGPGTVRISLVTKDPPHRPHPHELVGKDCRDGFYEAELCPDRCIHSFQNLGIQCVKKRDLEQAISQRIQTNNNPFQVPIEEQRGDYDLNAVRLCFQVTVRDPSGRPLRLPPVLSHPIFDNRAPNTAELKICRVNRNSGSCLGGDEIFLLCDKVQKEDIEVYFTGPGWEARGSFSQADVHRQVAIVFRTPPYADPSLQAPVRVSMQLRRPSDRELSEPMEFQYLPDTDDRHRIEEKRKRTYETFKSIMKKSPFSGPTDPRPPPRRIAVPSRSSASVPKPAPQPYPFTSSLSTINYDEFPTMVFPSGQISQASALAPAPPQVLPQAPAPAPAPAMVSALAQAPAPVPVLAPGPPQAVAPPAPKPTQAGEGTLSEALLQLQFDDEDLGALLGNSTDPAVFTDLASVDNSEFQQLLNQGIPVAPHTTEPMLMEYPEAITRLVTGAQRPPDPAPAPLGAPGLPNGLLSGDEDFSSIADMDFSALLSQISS
In short: (§2)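 Cells co-transfected with 5 µg of a firefly luciferase reporter carrying five consensus NF-κB sites plus 5 µg of a Renilla TK control plasmid. 24 h later, compound for 2 h, then ± 20 ng/ml TNF-α for 6 h more. Firefly:Renilla ratio, TNF-α-only cells set to 100%. Three independent measurements in quadruplicate.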

[3] = target: T2, Nuclear factor NF-kappa-B p105 subunit (Homo sapiens) (UniProt P19838); test: Inhibition of NF-kappaB p50 subunit translocation from cytoplasm to nucleus in TNF-alpha-stimulated human Jurkat cells at 40 uM preincubated for 2 hrs followed by TNF-alpha challenge measured after 2 to 90 mins by Western blot analysis; assay type: cell-based
T2 sequence (whole entry): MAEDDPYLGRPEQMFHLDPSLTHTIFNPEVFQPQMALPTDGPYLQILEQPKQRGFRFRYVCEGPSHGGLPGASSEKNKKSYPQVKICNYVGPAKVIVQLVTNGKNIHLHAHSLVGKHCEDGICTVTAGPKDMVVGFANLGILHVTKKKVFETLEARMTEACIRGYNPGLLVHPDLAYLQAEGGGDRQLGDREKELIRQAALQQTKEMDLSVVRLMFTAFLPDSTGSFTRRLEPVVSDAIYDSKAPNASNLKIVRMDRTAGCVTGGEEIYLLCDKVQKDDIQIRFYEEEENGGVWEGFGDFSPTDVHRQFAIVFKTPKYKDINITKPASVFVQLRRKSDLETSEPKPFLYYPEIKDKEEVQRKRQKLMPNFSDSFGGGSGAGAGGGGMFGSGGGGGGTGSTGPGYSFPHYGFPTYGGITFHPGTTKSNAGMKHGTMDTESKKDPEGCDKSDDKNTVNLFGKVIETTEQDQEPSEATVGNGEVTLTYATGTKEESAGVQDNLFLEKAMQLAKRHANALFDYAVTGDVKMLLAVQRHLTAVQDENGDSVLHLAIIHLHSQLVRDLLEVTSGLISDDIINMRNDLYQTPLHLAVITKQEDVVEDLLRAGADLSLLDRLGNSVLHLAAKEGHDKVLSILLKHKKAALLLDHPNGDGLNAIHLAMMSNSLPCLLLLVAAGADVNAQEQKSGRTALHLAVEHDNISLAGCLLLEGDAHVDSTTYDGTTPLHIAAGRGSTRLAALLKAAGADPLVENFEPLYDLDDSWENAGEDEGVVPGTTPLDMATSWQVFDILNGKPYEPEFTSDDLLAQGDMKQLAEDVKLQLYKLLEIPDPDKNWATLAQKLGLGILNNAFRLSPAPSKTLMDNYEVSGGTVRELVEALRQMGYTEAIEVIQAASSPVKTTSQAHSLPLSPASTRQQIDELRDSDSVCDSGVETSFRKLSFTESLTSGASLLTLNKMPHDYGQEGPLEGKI
In short: (§3)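 JURKAT cells pretreated 2 h with 40 µM compound, then ± 20 ng/ml TNF-α for the indicated times. Cytoplasmic and nuclear fractions immunoblotted; loading and fraction purity checked with lamin B and α-tubulin. Blots representative of three independent experiments.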

[4] = test system: PBMC; test: Cytotoxicity against human PBMC assessed as effect on cell viability at >100 uM after 24 to 48 hrs by trypan blue exclusion assay; assay type: cell-based; in short: as §1
[5] = test system: Jurkat; test: Cytotoxicity against human Jurkat cells assessed as reduction of cell viability at 50 uM after 24 hrs by trypan blue exclusion assay; assay type: functional, cell-based; in short: as §1
[6] = target: T1, Nuclear factor NF-kappa-B complex (Homo sapiens); test: Inhibition of NF-kappaB transactivation in TNF-alpha-stimulated human Jurkat cells preincubated for 2 hrs followed by TNF-alpha challenge measured after 6 hrs by dual luciferase reporter gene assay; assay type: cell-based; in short: as §2
[7] = target: T3, NF-kappa-B inhibitor alpha (Homo sapiens) (UniProt P25963); test: Inhibition of IkappaB-alpha degradation in TNF-alpha-stimulated human Jurkat cells at 40 uM preincubated for 2 hrs followed by TNF-alpha challenge measured after 2 to 90 mins by Western blot analysis; assay type: cell-based; in short: as §3
T3 sequence (whole entry): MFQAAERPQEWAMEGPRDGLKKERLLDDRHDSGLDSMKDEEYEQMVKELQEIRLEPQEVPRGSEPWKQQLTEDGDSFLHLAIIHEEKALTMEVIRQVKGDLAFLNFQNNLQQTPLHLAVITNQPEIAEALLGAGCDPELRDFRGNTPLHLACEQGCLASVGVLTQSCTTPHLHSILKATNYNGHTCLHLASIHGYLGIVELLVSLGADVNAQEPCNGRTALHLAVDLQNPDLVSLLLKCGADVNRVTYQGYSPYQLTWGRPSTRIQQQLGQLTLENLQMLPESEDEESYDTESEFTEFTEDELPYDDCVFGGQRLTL

[8] = test system: Jurkat; test: Cytotoxicity against human Jurkat cells assessed as growth inhibition at 50 uM after 24 to 72 hrs by trypan blue exclusion assay; assay type: functional, cell-based; in short: as §1
[9] = test system: K652; test: Cytotoxicity against human […] cells assessed as growth inhibition at 25 uM after 24 hrs by trypan blue exclusion assay; assay type: functional, cell-based; in short: as §1
[10] = Cell cycle arrest in human […] cells assessed as accumulation at G0/G1 phase at 25 uM measured at 24 hrs by propidium iodide staining-based flow cytometric analysis; assay type: functional
In short: (§4)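 Cells in exponential phase at 200,000 cells/mL in RPMI 1640 with 10% heat-inactivated FCS, 37 °C, 5% CO2, treated from DMSO stocks alongside DMSO vehicle controls. Cell cycle distribution was analysed at time points between 8 and 72 h.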

[11] = test system: Jurkat; test: Cytotoxicity against human Jurkat cells assessed as growth inhibition at 10 uM after 48 hrs by trypan blue exclusion assay; assay type: functional, cell-based; in short: as §1
[12] = target: T1, Nuclear factor NF-kappa-B complex (Homo sapiens); test: Inhibition of NF-kappaB in human K562 cells assessed as reduction of TNF-alpha-induced ICAM1 mRNA expression preincubated for 2 hrs followed by TNF-alpha challenge measured after 6 hrs by qRT-PCR analysis; assay type: cell-based
In short: (§5)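 K-562 cells given compound for 2 h, then cultured ± 20 ng/ml TNF-α for 6 h. Total RNA analysed by qRT-PCR with ICAM1- and CFLAR-specific primers, expressed as target/β-actin mRNA ratio; mean ± SD of 3 independent experiments.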

[13] = target: Transcription factor p65 (Homo sapiens) (UniProt Q04206); test: Inhibition of NF-kappaB p65 subunit translocation from cytoplasm to nucleus in TNF-alpha-stimulated human Jurkat cells at 40 uM preincubated for 2 hrs followed by TNF-alpha challenge measured after 2 to 90 mins by Western blot analysis; assay type: cell-based; in short: as §3
Chain of Transcription factor p65 (Homo sapiens) (Q04206 whole entry): as the sequence (Q04206 whole entry, looked up, one chain of several) above

[14] = target: T1, Nuclear factor NF-kappa-B complex (Homo sapiens); test: Inhibition of NF-kappaB transactivation in TNF-alpha-stimulated human K562 cells preincubated for 2 hrs followed by TNF-alpha challenge measured after 6 hrs by dual luciferase reporter gene assay; assay type: cell-based; in short: as §2
[15] = test system: Jurkat; test: Cytotoxicity against human Jurkat cells assessed as growth inhibition at 25 uM after 24 hrs by trypan blue exclusion assay; assay type: functional, cell-based; in short: as §1
[16] = test system: Jurkat; test: Cell cycle arrest in human Jurkat cells assessed as accumulation at G0/G1 phase at 50 uM at 8 hrs by propidium iodide staining-based flow cytometric analysis; assay type: functional; in short: as §4
[17] = target: T1, Nuclear factor NF-kappa-B complex (Homo sapiens); test: Inhibition of NF-kappaB in human K562 cells assessed as reduction of TNF-alpha-induced CFLAR mRNA expression preincubated for 2 hrs followed by TNF-alpha challenge measured after 6 hrs by qRT-PCR analysis; assay type: cell-based; in short: as §5

| SMILES | growth inhibition (GI) [1] | inhibition [2] | inhibition [3] | Activity [4] | Activity [5] | inhibition [6] | inhibition [7] | growth inhibition (GI) [8] | growth inhibition (GI) [9] | Activity [10] | growth inhibition (GI) [11] | inhibition [12] | inhibition [13] | inhibition [14] | growth inhibition (GI) [15] | Activity [16] | inhibition [17] |
| --- | --- | --- | --- | --- | --- | --- | --- | --- | --- | --- | --- | --- | --- | --- | --- | --- | --- |
| O=c1cc(O)c2ccccc2o1 | inactive | inactive |  |  |  |  |  |  |  |  |  |  |  |  |  |  |  |
| CCC(=O)c1ccccc1O | inactive | inactive |  |  |  |  |  |  |  |  |  |  |  |  |  |  |  |
| O=C(CC(c1c(O)c2ccccc2oc1=O)c1c(O)c2ccccc2oc1=O)c1ccccc1O |  |  | Active | Non-toxic | Active | Dose-dependent effect | Active | Active | Active | Active | Active | Dose-dependent effect | Active | Dose-dependent effect | Active | Active | Dose-dependent effect |
